Measurements taken from ChEMBL document CHEMBL4145666, “In Search of Selectivity in Inhibition of ADAM10” (ACS Med Chem Lett, 2018).

Key:
Type in all cases: ADME, organism-based
[1] = AUC (0 to last) in CD-1 mouse brain assessed per mg tissue at 10 mg/kg, ip by UPLC analysis; settings: in vivo
Outline: (§1)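 Male CD-1 mice, 6–7 weeks old, about 30 g, fed and watered ad libitum. Single dose of 10 mg/kg ip or 25 mg/kg sc, given as 100 μL formulation; n = 3 per time point per route. At set times, blood was taken by cardiac puncture with heparinized syringes and spun to plasma. Brains were harvested after transcardiac saline perfusion, weighed and flash-frozen. Brain levels are in pmol/mg tissue.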

[2] = AUC (0 to infinity) in CD-1 mouse brain assessed per mg tissue at 10 mg/kg, ip by UPLC analysis; set-up: dose 10 mg/kg, route intraperitoneal, time infinity; settings: in vivo; outline: as §1
[3] = Ratio of AUC (0 to infinity) in brain to plasma in CD-1 mouse at 10 mg/kg, ip by UPLC analysis; settings: read-out: Ratio AUC
Outline: (§2)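 Male CD-1 mice (6–7 weeks, about 30 g) received one dose: 10 mg/kg ip or 25 mg/kg sc, with n = 3 per time point per route. At set times, plasma came from heparinized cardiac-puncture blood. Brain was taken after transcardiac saline perfusion, weighed and flash-frozen. Brain levels were in pmol/mg tissue, plasma in μM. Value is AUCbrain/AUCplasma.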

[4] = AUC (0 to last) in CD-1 mouse plasma at 10 mg/kg, ip by UPLC analysis; set-up: dose 10 mg/kg, time 0 - last, route intraperitoneal; outline: as §1
[5] = AUC (0 to infinity) in CD-1 mouse plasma at 10 mg/kg, ip by UPLC analysis; set-up: dose 10 mg/kg, route intraperitoneal, time infinity; outline: as §1
[6] = Primary phase half life in CD-1 mouse plasma at 10 mg/kg, ip by UPLC analysis; settings: read-out: alphat1/2; outline: as §1
[7] = Elimination half life in CD-1 mouse plasma at 10 mg/kg, ip by UPLC analysis; settings: read-out: beta t1/2; outline: as §1
[8] = AUC (0 to last) in CD-1 mouse brain assessed per mg tissue at 25 mg/kg, sc by UPLC analysis; settings: in vivo; outline: as §1
[9] = AUC (0 to infinity) in CD-1 mouse brain assessed per mg tissue at 25 mg/kg, sc by UPLC analysis; set-up: dose 25 mg/kg, route subcutaneous, time infinity; settings: in vivo; outline: as §1
[10] = Primary phase half life in CD-1 mouse brain at 25 mg/kg, sc by UPLC analysis; settings: read-out: alphat1/2; outline: as §1
[11] = Elimination half life in CD-1 mouse brain at 25 mg/kg, sc by UPLC analysis; settings: read-out: beta t1/2; outline: as §1
[12] = Ratio of AUC (0 to infinity) in brain to plasma in CD-1 mouse at 25 mg/kg, sc by UPLC analysis; settings: read-out: Ratio AUC; outline: as §2
[13] = AUC (0 to last) in CD-1 mouse plasma at 25 mg/kg, sc by UPLC analysis; set-up: dose 25 mg/kg, route subcutaneous, time 0 - last; outline: as §1
[14] = AUC (0 to infinity) in CD-1 mouse plasma at 25 mg/kg, sc by UPLC analysis; set-up: dose 25 mg/kg, route subcutaneous, time infinity; outline: as §1
[15] = Primary phase half life in CD-1 mouse plasma at 25 mg/kg, sc by UPLC analysis; settings: read-out: alphat1/2; outline: as §1
[16] = Elimination half life in CD-1 mouse plasma at 25 mg/kg, sc by UPLC analysis; settings: read-out: beta t1/2; outline: as §1

With `O=C(NO)[C@H]1C[C@H](OC(=O)N2CCCC2)CC[C@@H]1C(=O)N1CCC(c2ccccc2)CC1` the AUClast [1] was 12.1 pmol·min, the AUC [2] was 14 pmol·min/mg and the Kp [3] was 0.0761. The AUC(0-t) [4] was 2.58 µM·h, the AUC(0-inf) [5] was 3.07 µM·h and the half-life [6] was 0.207 h. It also gave a half-life [7] of 5.25 h, an AUClast [8] of 51.2 pmol·min and an AUC [9] of 77 pmol·min/mg. It also gave a half-life [10] of 0.19 h, a half-life [11] of 10.5 h and a Kp [12] of 0.0693. The AUC(0-t) [13] was 18.4 µM·h, the AUC(0-inf) [14] was 18.5 µM·h and the half-life [15] was 0.257 h. The half-life [16] was 2.63 h.
